Hits are enriched below; roughly 3.3% of the tested compounds scored in any of these assays.
HTR1E agonist – 5-HT1E receptor agonists, primary screen, cell-based, HTS; 5-hydroxytryptamine receptor 1E (Homo sapiens), P28566; CHO 5-HT1E Ga15 NFAT-bla reporter, FRET; 0% DMSO wells, 100% control agonist wells; activation, % at 6 µM; 65,000 compounds, 0.69% hits; AID 574, 2007;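 active = activation above a set limit, the screen-wide mean activation plus 3 SD, cut at about 8.5% in these data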;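 note: 100% = positive control agonist at 1 µM giving full maximal response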
Target sequence (P28566 whole entry, looked up): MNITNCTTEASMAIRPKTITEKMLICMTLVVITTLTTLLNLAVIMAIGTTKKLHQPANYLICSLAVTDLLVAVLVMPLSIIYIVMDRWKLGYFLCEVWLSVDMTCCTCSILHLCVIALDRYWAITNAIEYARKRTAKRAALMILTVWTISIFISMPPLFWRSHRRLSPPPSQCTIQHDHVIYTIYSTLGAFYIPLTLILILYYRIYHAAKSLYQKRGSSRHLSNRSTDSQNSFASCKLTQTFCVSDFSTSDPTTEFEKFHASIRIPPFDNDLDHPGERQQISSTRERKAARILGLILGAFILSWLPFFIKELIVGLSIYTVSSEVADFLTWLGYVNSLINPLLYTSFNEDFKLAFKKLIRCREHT
HTR1E antagonist – 5-HT1E receptor antagonists, primary screen, cell-based, HTS; 65,000 compounds, 0.99% hits; AID 571, 2007; 5-hydroxytryptamine receptor 1E (Homo sapiens), P28566; inhibition, % at 6 µM; CHO 5-HT1E Ga15 NFAT-bla reporter, FRET, antagonist;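 active = inhibition above a set limit, the mean inhibition across every tested compound plus 3 SD, cut at about 29% in these data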;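 note: signal is the 460 over 535 nm emission ratio of beta-lactamase substrate; 0% = agonist plus DMSO wells and 100% = wells without agonist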
Jurkat tox 60K – cytotoxicity toward Jurkat T cells, primary screen, cytotoxicity control, cell-based, Jurkat E6.1, 60K MLSMR library. inhibition, % at 4 µM. 56,000 compounds, 1.2% hits. Jurkat E6.1 viability, ATP luminescence, 48 h;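 active = inhibition above the mean inhibition of all tested compounds plus 3 SD, cut at about 28% in these data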
5HT1a antag – human 5-HT1a receptor antagonists, primary screen, cell-based, CHO, Ga15 NFAT-bla reporter; 62,000 compounds, 0.68% hits; CHO 5-HT1a Ga15 NFAT-bla reporter, antagonist mode; inhibition, % at 10 µM;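 active = inhibition above the mean of all tested compounds plus 3 SD, cut at about 43% in these data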;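 note: receptor stimulated by 5-CT agonist at 100 nM near EC80; beta-lactamase reporter measured by ratiometric fluorescence of a cleavable substrate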
HTR1A agonist – human 5-HT1a receptor agonists, primary screen, cell-based, CHO, Ga15 NFAT-bla reporter; 5-hydroxytryptamine receptor 1A (Homo sapiens), P08908; CHO 5-HT1a Ga15 NFAT-bla reporter, FRET ratio; 0% basal, 100% maximal reference agonist; activation, % at 10 µM; 65,000 compounds, 0.56% hits;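 active = activation above the screen-wide mean activation plus 3 SD, cut at about 19% in these data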;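 note: 0% = DMSO wells and 100% = 5-CT at EC100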
HEK293 NFkB inh – inhibitors of PMA/ionomycin-induced NF-kB reporter, primary screen, antigen receptor NF-kB inhibitor project, cell-based, HEK-293 luciferase reporter, luminescence | HEK-293 NF-kB luciferase reporter | inhibition, % at 3 µM | 62,000 compounds, 0.21% hits | AID 465, 2006;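 active = inhibition above the mean of all tested compounds plus 3 SD, cut at about 40% in these data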;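 note: 0% = stimulated DMSO wells and 100% = 10 µM reference inhibitor 5653914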
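Reagent: PMA plus ionomycin mix as NF-kB-activating stimulus. Assay system: NF-kB luciferase reporter HEK-293 cells. Technique: luminescence from luciferase substrate reagent. Incubation: 1 h compound pre-incubation, 16 h PMA/ionomycin at 37 °C. Benchmarks: DMSO only as uninhibited control, 10 µM reference inhibitor as full inhibition. Repeats: tested once.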
* = called active by the depositor.

How did CCOC(=O)c1c(C)c(C(=O)Nc2ccc3c(c2)OCCO3)c(C)n1CC do in these assays?
HTR1E agonist: -0.6; HTR1E antagonist: -0.6; Jurkat tox 60K: 48.5*; 5HT1a antag: 24.7; HTR1A agonist: -4.0; HEK293 NFkB inh: 11.8

Results for CC(=O)N1c2ccccc2N(Cc2ccc(C)cc2C)C(=O)C1(C)C ?
HTR1E agonist: 1.1; HTR1E antagonist: 18.3; Jurkat tox 60K: 95.1*; 5HT1a antag: 21.4; HTR1A agonist: 0.1; HEK293 NFkB inh: 16.3

Results for O=C(c1ccco1)N1CCN(C(=O)C2CCCN(S(=O)(=O)Cc3ccccc3)C2)CC1 (configuration not stated) ?
HTR1E agonist: -1.0; HTR1E antagonist: 7.3; 5HT1a antag: 11.2; HTR1A agonist: 69.5*; HEK293 NFkB inh: 10.1

What do the screens show for `CC1Cc2ccccc2N1C(=O)c1cc2c(=O)n3ccccc3nc2n1C` (configuration not stated)?
HTR1E agonist: 0.5; HTR1E antagonist: 38.8*; Jurkat tox 60K: 27.5; 5HT1a antag: -13.6; HTR1A agonist: 2.5; HEK293 NFkB inh: -7.5

How did N#Cc1c(NC(=O)CSC2=NCCS2)sc2c1CCCC2 do in these assays?
HTR1E agonist: -1.6; HTR1E antagonist: 15.3; Jurkat tox 60K: 2.1; 5HT1a antag: 10.9; HTR1A agonist: -2.8; HEK293 NFkB inh: -2.6

What do the screens show for `NC(=O)c1sc2nccc(Nc3ccccc3)c2c1N`?
HTR1E agonist: 0.2; HTR1E antagonist: 8.7; Jurkat tox 60K: 7.5; 5HT1a antag: 4.0; HTR1A agonist: 0.0; HEK293 NFkB inh: 45.2*

How did CCn1c(CSc2nnc(-c3ccc4c(c3)OCO4)o2)nc2cc(S(=O)(=O)N(C)C)ccc21 do in these assays?
HTR1E agonist: -0.1; HTR1E antagonist: 4.6; Jurkat tox 60K: 3.9; 5HT1a antag: -0.6; HTR1A agonist: 0.2; HEK293 NFkB inh: 8.0

Results for CCOC(=O)N1CCN(C(=O)c2ccccc2-c2ccccc2)CC1 ?
HTR1E agonist: 0.6; HTR1E antagonist: 8.3; Jurkat tox 60K: 79.0*; 5HT1a antag: 3.6; HTR1A agonist: -2.4; HEK293 NFkB inh: 31.6

How did CCOC(=O)C1=C(C)N=C2SC(C)C(=O)N2C1c1cccc(F)c1 (configuration not stated) do in these assays?
HTR1E agonist: 0.0; HTR1E antagonist: 3.0; HTR1A agonist: 0.6

How did O=c1c2c3n(c(=O)nc2[nH]n1-c1ccccc1)CCCCC3 do in these assays?
HTR1E agonist: 1.0; HTR1E antagonist: -8.7; Jurkat tox 60K: -7.4; 5HT1a antag: 2.4; HTR1A agonist: -1.3; HEK293 NFkB inh: 14.3

Results for Cc1nn(CCc2nc(-c3ccco3)cs2)c2[nH]c(=O)cc(C(F)(F)F)c12 ?
HTR1E agonist: -0.5; HTR1E antagonist: 17.7; Jurkat tox 60K: 0.8; 5HT1a antag: 8.8; HTR1A agonist: -0.4; HEK293 NFkB inh: 13.8

How did O=C(CCN1CCCCC1)c1ccc2c(c1)OCCO2 do in these assays?
HTR1E agonist: 0.3; HTR1E antagonist: 22.6; Jurkat tox 60K: -0.7; 5HT1a antag: 16.6; HTR1A agonist: -3.7; HEK293 NFkB inh: 4.5

What do the screens show for `COc1cc(C)c(Cl)cc1S(=O)(=O)NCc1ccncc1`?
HTR1E agonist: 0.6; HTR1E antagonist: 12.6; Jurkat tox 60K: 66.7*; 5HT1a antag: 1.6; HTR1A agonist: -0.9; HEK293 NFkB inh: 36.7

Results for Clc1ccc2nc(CN3CCCc4ccccc43)cn2c1 ?
HTR1E agonist: -0.9; HTR1E antagonist: 9.4; Jurkat tox 60K: 4.7; 5HT1a antag: 4.3; HTR1A agonist: -2.2; HEK293 NFkB inh: 11.0

What do the screens show for `Cc1cc(C)cc(NC(=O)CSc2nnc(-c3ccccc3Br)o2)c1`?
HTR1E agonist: -0.7; HTR1E antagonist: -12.7; Jurkat tox 60K: 5.4; 5HT1a antag: 0.0; HTR1A agonist: 0.1; HEK293 NFkB inh: -6.7

What do the screens show for `CN(C)c1ccc(C(=O)c2ccc(N(C)C)c(N)c2)cc1N`?
HTR1E agonist: -0.6; HTR1E antagonist: 0.8; Jurkat tox 60K: 59.7*; 5HT1a antag: 3.5; HTR1A agonist: -1.6; HEK293 NFkB inh: 11.2

Results for CCCn1c(SCC(=O)N2CCN(S(=O)(=O)c3ccc(Cl)cc3)CC2)n[nH]c1=O ?
HTR1E agonist: 9.0*; HTR1E antagonist: 10.3; Jurkat tox 60K: 0.5; 5HT1a antag: 1.5; HTR1A agonist: -0.3; HEK293 NFkB inh: 14.7

What do the screens show for `CCCCC(=O)Nc1ccc(Cl)cn1`?
HTR1E agonist: -0.4; HTR1E antagonist: 3.9; Jurkat tox 60K: 3.7; 5HT1a antag: 3.5; HTR1A agonist: -1.5; HEK293 NFkB inh: 19.2

What do the screens show for `CN1Cc2cc(C(=O)c3cc(Cl)cc(CSc4ncccn4)c3O)cnc2NC1=O`?
HTR1E agonist: -1.0; HTR1E antagonist: 79.8*; Jurkat tox 60K: 98.0*; 5HT1a antag: 60.3*; HTR1A agonist: -2.9; HEK293 NFkB inh: 33.1

Results for CCN1C(=O)c2cccc3c(NS(=O)(=O)c4ccc(NC(C)=O)cc4)ccc1c23 ?
HTR1E agonist: -0.1; HTR1E antagonist: 2.7; Jurkat tox 60K: 16.4; 5HT1a antag: -0.4; HTR1A agonist: 0.2; HEK293 NFkB inh: 4.2

How did Cn1ncc2c(Nc3ccc(-c4ccccc4)cc3)ncnc21 do in these assays?
HTR1E agonist: 1.1; HTR1E antagonist: 10.1; Jurkat tox 60K: 34.9*; 5HT1a antag: 0.6; HTR1A agonist: -1.9; HEK293 NFkB inh: 7.7

What do the screens show for `N#Cc1cc2c(=O)n3ccccc3nc2n(Cc2cccnc2)c1=N`?
HTR1E agonist: -0.6; HTR1E antagonist: -1.1; 5HT1a antag: 6.6; HTR1A agonist: -0.8; HEK293 NFkB inh: -1.3

What do the screens show for `COc1cc(S(=O)(=O)N2CCOCC2)ccc1NC(=O)COC(=O)c1ccccn1`?
HTR1E agonist: 0.6; HTR1E antagonist: -5.9; 5HT1a antag: 5.5; HTR1A agonist: -3.6; HEK293 NFkB inh: 18.2

How did CCN1CCN(c2ncnc3c2oc2nc(C(C)C)c4c(c23)CCC4)CC1 do in these assays?
HTR1E agonist: 1.6; HTR1E antagonist: -6.4; Jurkat tox 60K: 8.6; 5HT1a antag: -19.2; HTR1A agonist: -1.2; HEK293 NFkB inh: 3.4

Results for Nc1c(NCc2ccccc2F)c(=O)[nH]c(=O)n1Cc1ccccc1 ?
HTR1E agonist: -1.7; HTR1E antagonist: 9.1; 5HT1a antag: 4.1; HTR1A agonist: 81.1*; HEK293 NFkB inh: 14.5
